# Results: ChEMBL document CHEMBL1153722, “Design, synthesis, and characterization of peptide-based rab geranylgeranyl transferase inhibitors” (J Med Chem, 2009)
# Square brackets hold non-standard residues; d marks the D form. Peptide text beside a SMILES is read from it. * marks the point of attachment. Hydrocinnamoyl = O=C(CCc1ccccc1)*; pGlu = O=C1CC[C@@H](C(=O)O)N1; Ac6c = NC1(C(=O)O)CCCCC1
# Organism: Rattus norvegicus
# Assay: Inhibition of rat recombinant Rab geranylgeranyltransferase at 100 uM in presence of canine Rab7 and rat REP1 NBD-FPP based continuous fluorimetric assay
# Summary of the method: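 Continuous fluorometric assay in 96/384-well format: 3 μM Rab7, 3 μM REP1, 9 μM NBD-FPP and 400 nM RabGGTase, with or without inhibitor. […] IC50 was calculated from three independent measurements.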
row,inhibition [%],Compound
1,25,COc1ccc(C[C@@H](C(=O)N(C)[C@@H](Cc2ccccc2)C(=O)O)N(C)C(=O)[C@@H](Cc2ccc(O)cc2)NC(=O)OCc2ccccc2)cc1
2,71,CON(C)C(=O)[C@H](CC(C)C)NC(=O)[C@H](CO)NC(=O)[C@H](Cc1ccccc1)NC(=O)/C=C/c1ccc(F)cc1
3,94,NC(=O)CC[C@H](NC(=O)[C@H](Cc1ccccc1)NC(=O)CNC(=O)CCc1ccccc1)C(=O)O (Hydrocinnamoyl-Gly-Phe-Gln-OH)
4,84,O=C(/C=C/c1ccc(F)cc1)N[C@@H](CO)C(=O)N[C@@H](Cc1ccccc1)C(=O)N[C@@H](CO)C(=O)OCCCl
5,98,CC(C)C[C@H](NC(=O)[C@H](CO)NC(=O)[C@H](Cc1ccccc1)NC(=O)/C=C/c1ccc(F)cc1)C(N)=O
6,70,CCCCCCCCCCCOC(=O)[C@H](CO)NC(=O)CNC(=O)[C@H](CO)NC(=O)/C=C/c1ccc(F)cc1
7,104,CC(C)C[C@H](NC(=O)/C=C/c1ccccc1)C(=O)N[C@@H](Cc1ccccc1)C(=O)N[C@@H](Cc1ccccc1)C(=O)Nc1ccc([N+](=O)[O-])cc1Cl
8,42,O=C(N[C@H](Cc1ccc(O)cc1)C(=O)N[C@@H](Cc1ccc(O)cc1)C(=O)N[C@@H](Cc1ccc(O)cc1)C(=O)O)OCc1ccccc1
9,93,CCCCCCCCCCCCCC(=O)N[C@@H](Cc1ccc(O)cc1)C(=O)N[C@@H](Cc1ccc(O)cc1)C(=O)N[C@@H](Cc1ccc(O)cc1)C(=O)NC1CCCCC1
10,44,C[C@@H](NC(=O)CCc1ccccc1)C(=O)N[C@@H](Cc1ccccc1)C(=O)N[C@@H](CCC(N)=O)C(=O)NC1CCCCC1
11,80,CON(C)C(=O)[C@H](Cc1ccc(O)cc1)NC(=O)CNC(=O)[C@H](Cc1ccc(O)cc1)NC(=O)CCc1ccc(F)cc1
12,55,CC(C)C[C@H](NC(=O)/C=C/c1ccccc1)C(=O)N[C@@H](Cc1ccc(Br)cc1)C(=O)N[C@@H](Cc1ccccc1)C(=O)OCc1ccccc1
13,87,CCC(C)OC(=O)[C@H](CCC(N)=O)NC(=O)[C@H](Cc1ccccc1)NC(=O)[C@@H](NC(=O)/C=C/c1ccccc1)[C@@H](C)O (some centres undefined)
14,32,CCCCCCCCCCC(=O)N[C@@H](Cc1ccc(O)cc1)C(=O)N[C@@H](Cc1cnc[nH]1)C(=O)N[C@@H](Cc1ccc(O)cc1)C(=O)NCCCn1ccnc1
15,102,C=CCCCOC(=O)[C@H](CCC(N)=O)NC(=O)[C@H](Cc1ccccc1)NC(=O)[C@@H](NC(=O)/C=C/c1ccccc1)[C@@H](C)O
16,96,C[C@H](NC(=O)CCc1ccccc1)C(=O)N[C@@H](Cc1ccccc1)C(=O)N[C@@H](CCC(N)=O)C(=O)Nc1nccs1
17,86,COC(=O)[C@H](CO)NC(=O)[C@H](Cc1c[nH]cn1)NC(=O)[C@H](CCCCN)NC(=O)CCc1ccccc1 (Hydrocinnamoyl-Lys-His-Ser-OMe)
18,99,O=C(/C=C/c1ccc(F)cc1)N[C@@H](CO)C(=O)N[C@@H](Cc1ccccc1)C(=O)N[C@@H](CO)C(=O)O
19,96,C[C@H](NC(=O)[C@@H](NC(=O)c1ccc(-c2ccccc2)cc1)[C@@H](C)O)C(=O)N[C@@H](CCC(N)=O)C(=O)NNc1ccccc1
20,46,CC[C@H](C)[C@H](NC(=O)/C=C/c1ccc(F)cc1)C(=O)N[C@@H](C)C(=O)N[C@@H](CCC(N)=O)C(=O)Nc1ccc(F)c(Cl)c1
21,92,CCCCCCCCCCCCCCCC(=O)N[C@@H](Cc1ccc(O)cc1)C(=O)N[C@@H](Cc1ccc(O)cc1)C(=O)N[C@@H](Cc1ccc(O)cc1)C(=O)NCc1ccc(F)cc1F
22,95,O=C(CCc1ccccc1)N[C@@H](CO)C(=O)N[C@@H](Cc1ccccc1)C(=O)N[C@@H](CO)C(=O)O (Hydrocinnamoyl-Ser-Phe-Ser-OH)

row,inhibition [%],Compound
1,107,CCOC(=O)[C@H](CCC(N)=O)NC(=O)[C@H](Cc1ccccc1)NC(=O)[C@H](C)NC(=O)CCc1ccccc1 (Hydrocinnamoyl-Ala-Phe-Gln-OEt)
2,103,CC(C)C[C@H](NC(=O)[C@H](COC(C)(C)C)NC(=O)[C@H](Cc1ccccc1)NC(=O)/C=C/c1ccc(F)cc1)C(=O)O
3,110,CC(C)C[C@H](NC(=O)[C@H](CO)NC(=O)[C@H](Cc1ccccc1)NC(=O)c1ccc(-c2ccccc2)cc1)C(N)=O
4,97,O=C(CNC(=O)[C@H](Cc1ccc(O)cc1)NC(=O)c1ccc(F)cc1)N[C@@H](Cc1ccc(O)cc1)C(=O)Nc1ccccc1
5,109,CC(=O)Nc1cc(C(=O)N2CCC[C@H]2C(=O)N[C@@H](C(=O)N[C@@H](CCC(=O)O)C(=O)Nc2ccc(F)c(Cl)c2)C(C)C)ccc1[N+](=O)[O-]
6,91,CCCCCCCCCCCOc1ccc(C(=O)N[C@@H](Cc2ccc(O)cc2)C(=O)N[C@@H](Cc2ccc(O)cc2)C(=O)N[C@@H](Cc2ccc(O)cc2)C(=O)NC2CCCCC2)cc1
7,74,C=CCOC(=O)[C@H](Cc1ccccc1)N(C)C(=O)[C@H](Cc1ccc(OC)cc1)N(C)C(=O)[C@@H](Cc1ccc(O)cc1)NC(=O)CCc1ccccc1
8,102,CCCCCCCCCCCOc1ccc(C(=O)N[C@@H](Cc2ccc(O)cc2)C(=O)N[C@@H](Cc2ccc(O)cc2)C(=O)N[C@@H](Cc2c[nH]cn2)C(=O)O)cc1
9,92,O=C(/C=C/c1ccc(F)cc1)N[C@@H](CO)C(=O)N[C@@H](Cc1ccccc1)C(=O)N[C@@H](CO)C(=O)Nc1ccc(F)cc1F
10,85,CCCCCCCCCCCCCCCC(=O)N[C@@H](Cc1ccc(O)cc1)C(=O)N[C@@H](Cc1ccc(O)cc1)C(=O)N[C@@H](Cc1ccc(O)cc1)C(=O)NCCCn1ccnc1
11,85,CC(C)CCNC(=O)[C@H](CO)NC(=O)CNC(=O)[C@H](CO)NC(=O)/C=C/c1ccc(F)cc1
12,102,CC(C)[C@H](NC(=O)c1coc(-c2ccccc2)n1)C(=O)NCC(=O)N[C@@H](Cc1ccc(O)cc1)C(=O)Nc1ccc(F)cc1F
13,98,COC(=O)C1(NC(=O)[C@H](CCCCN)NC(=O)[C@H](CC(C)C)NC(=O)[C@@H]2CCC(=O)N2)CCCCC1 ([pGlu]LK[Ac6c]-OMe)
14,96,NCCCC[C@H](NC(=O)CCc1ccccc1)C(=O)N[C@@H](Cc1c[nH]cn1)C(=O)N[C@@H](CO)C(=O)NCc1cccc(F)c1
15,96,C[C@H](NC(=O)[C@@H](NC(=O)c1ccc(-c2ccccc2)cc1)[C@@H](C)O)C(=O)N[C@@H](CCC(=O)O)C(=O)O
16,80,CC(C)C[C@H](NC(=O)[C@@H]1CCCN1C(=O)/C=C/c1ccccc1)C(=O)N[C@@H](Cc1ccccc1)C(=O)O
17,82,CC(C)(C)Oc1ccc(C[C@H](NC(=O)c2coc(-c3ccccc3)n2)C(=O)NCC(=O)N[C@@H](Cc2ccccc2)C(=O)O)cc1
18,109,C=CCOC(=O)[C@H](CO)NC(=O)CNC(=O)[C@H](Cc1ccccc1)NC(=O)c1coc(-c2ccccc2)n1
19,94,CC(C)C[C@H](NC(=O)[C@H](CO)NC(=O)[C@H](Cc1ccccc1)NC(=O)/C=C/c1ccc(F)cc1)C(=O)Nc1nccs1
20,101,CCCCCCCCCCCOc1ccc(C(=O)N[C@@H](Cc2c[nH]cn2)C(=O)N[C@@H](Cc2ccc(O)cc2)C(=O)N[C@@H](Cc2ccccc2)C(=O)N(C)CCc2ccccn2)cc1
21,71,CC(C)[C@H](NC(=O)[C@@H](Cc1ccccc1)NC(=O)c1ccc(-c2ccccc2)cc1)C(=O)N[C@H](C)C(=O)N1CCC[C@H]1C(N)=O
22,75,COc1ccc(C[C@@H](C(=O)N(C)[C@@H](Cc2ccccc2)C(=O)N2CCC(C(N)=O)CC2)N(C)C(=O)[C@@H](Cc2ccc(O)cc2)NC(=O)OCc2ccc([N+](=O)[O-])cc2)cc1
